Reference: ChEMBL document CHEMBL1250445, “Fluorogenic probes for monitoring peptide binding to class II MHC proteins in living cells” (Nat Chem Biol, 2007)
Calls of active or inactive are those of the source. The rule behind the calls is not given here. *1 amine or outer side, *2 acyl side, *3 side chain or, on linkers, in order; H or OH if unused. Where a SMILES comes first, the peptide text is derived from it. [ ]: non-standard residue; d: D form. The star is where a group is joined. X1 = CN(C)c1ccc2c(c1)C(=O)N(C[C@H](N[*:1])C(=O)[*:2])C2=O; X2 = CN(C)c1ccc2cc(C(=O)O)c(C(=O)*)cc2c1; X3 = CN(C)c1ccc(CC(=O)*)c(C(=O)O)c1; Dap = NC[C@H](N)C(=O)O

Experiments:
Type in all cases: cell-based
[1] = target: HLA class II histocompatibility antigen, DRB1-15 beta chain (Homo sapiens) (UniProt P01911); assay: Binding affinity to recombinant soluble HLA-DR1 expressed in […] assessed as relative fluorescence intensity by fluorescence spectral assay
[2] = target: T1, HLA class II histocompatibility antigen, DRB1-15 beta chain (Homo sapiens, UniProt P01903+P01911, A100R/D57E/F55L/F60I/F76Y/I96L/L162R/M171V/P40L/Q125E/R42F/V115G/Y59C); assay: Displacement of biotin-HA from recombinant soluble HLA-DR1 expressed in […] at acidic pH by ELISA
[3] = target: HLA class II histocompatibility antigen, DRB1-15 beta chain (Homo sapiens) (UniProt P01911); assay: Binding affinity to recombinant soluble HLA-DR1 expressed in human T2 cells assessed as increase in fluorescence lifetime at 1 uM by fluorescence lifetime imaging microscopy
[4] = target: HLA class II histocompatibility antigen, DRB1-15 beta chain (Homo sapiens) (UniProt P01911); assay: Binding affinity to recombinant soluble HLA-DR1 expressed in […] assessed as fluorescence lifetime by fluorescence lifetime imaging microscopy
[5] = target: T1, HLA class II histocompatibility antigen, DRB1-15 beta chain; assay: Displacement of biotin-HA from recombinant soluble HLA-DR1 expressed in […] by ELISA
[6] = target: HLA class II histocompatibility antigen, DRB1-15 beta chain (Homo sapiens) (UniProt P01911); assay: Activation of HLA-DR1 positive B cells assessed as IL2 secretion
In short: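 HLA-DR1-positive B cells were pulsed with peptide and used as antigen-presenting cells for the HLA-DR1-restricted, HA-specific HA1.7 T cell hybridoma. Activation was read as IL-2 secretion in a thymidine incorporation bioassay, in c.p.m. Triplicate measurements, with SD shown.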

Row | SMILES | Activity [1] | IC50 [2] | Time [4] | IC50 [5] | other results
1 | CSCC[C@H](NC(=O)[C@H](CO)NC(=O)[C@H](CCCNC(=N)N)NC(=O)[C@@H](N)CN1C(=O)c2ccc(N(C)C)cc2C1=O)C(=O)N[C@@H](C)C(=O)N[C@@H](C)C(=O)N[C@@H](C)C(=O)N[C@@H](C)C(=O)N[C@@H](CC(C)C)C(=O)O (H-[X1]RSMAAAAL-OH) | 599 cps/nM | 4 nM | 0.82 nanoseconds | 4 nM | Activity [3]: Active
2 | C[C@@H](O)[C@H](NC(=O)[C@H](CCC(=O)O)NC(=O)[C@@H](N)CN1C(=O)c2ccc(N(C)C)cc2C1=O)C(=O)N[C@@H](CC(=O)O)C(=O)N[C@@H](CCCCN)C(=O)N[C@@H](CC(=O)O)C(=O)N[C@@H](CCCCN)C(=O)N[C@@H](CO)C(=O)N[C@@H](CCCN=C(N)N)C(=O)O (H-[X1]ETDKDKSR-OH) |  |  |  | > 10000 nM | 
3 | CSCC[C@H](NC(=O)[C@H](CO)NC(=O)[C@H](CCCN=C(N)N)NC(=O)[C@H](CNC(=O)Cc1ccc(N(C)C)cc1C(=O)O)NC(C)=O)C(=O)N[C@@H](C)C(=O)N[C@@H](C)C(=O)N[C@@H](C)C(=O)N[C@@H](C)C(=O)N[C@@H](CC(C)C)C(=O)O (Ac-[Dap](X3)RSMAAAAL-OH) |  | 28 nM |  |  | 
4 | CSCC[C@H](NC(=O)[C@H](CO)NC(=O)[C@H](CCCNC(=N)N)NC(=O)[C@H](CNC(=O)c1cc2cc(N(C)C)ccc2cc1C(=O)O)NC(C)=O)C(=O)N[C@@H](C)C(=O)N[C@@H](C)C(=O)N[C@@H](C)C(=O)N[C@@H](C)C(=O)N[C@@H](CC(C)C)C(=O)O (Ac-[Dap](X2)RSMAAAAL-OH) |  | 27 nM |  |  | 
5 | CN(C)c1ccc2c(c1)C(=O)N(C[C@H](NC(=O)OCC1c3ccccc3-c3ccccc31)C(=O)O)C2=O |  |  |  | > 1000 nM | 
6 | CC(C)C[C@H](NC(=O)[C@H](CCCCN)NC(=O)[C@H](CC(C)C)NC(=O)[C@@H](NC(=O)[C@H](CC(N)=O)NC(=O)[C@H](CCC(N)=O)NC(=O)[C@H](CCCCN)NC(=O)[C@@H](NC(=O)[C@H](Cc1ccc(O)cc1)NC(=O)[C@H](CCCCN)NC(=O)[C@@H]1CCCN1C(=O)[C@@H](N)CN1C(=O)c2ccc(N(C)C)cc2C1=O)C(C)C)[C@@H](C)O)C(=O)N[C@@H](C)C(=O)N[C@H](C(=O)O)[C@@H](C)O | 578 cps/nM |  | 0.6 nanoseconds |  | Activity [6]: Active
